Legend:
[1] = system: Mus musculus; assay: Biodistribution in colon and feces of C57BL/6J mouse harboring mouse B16-Bl6 cells at 9 to 12 MBq, iv after 3 hrs by PET analysis; assay type: ADME, organism-based; conditions: in vivo
Outline: (§1)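 Ex vivo dissection in B16Bl6-bearing C57BL/6J mice (3x10⁵ cells s.c. right shoulder), done at day 10 or 14 after implantation. The ¹⁸F tracer was given i.v. at 9-12 MBq. Mice were killed by CO₂ at 1, 2 or 3 h. Tumor, organs and tissues were excised, weighed and gamma-counted, then decay-corrected and expressed as %ID/g. n=3-6 per group; mean ± SD.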

[2] = system: Heart; assay: Biodistribution in heart of C57BL/6J mouse harboring mouse B16-Bl6 cells at 9 to 12 MBq, iv after 3 hrs by PET analysis; assay type: ADME, organism-based; conditions: in vivo; outline: as §1
[3] = system: Nucleic Acid; assay: Ratio of drug level in tumor to muscle in C57BL/6J mouse harboring mouse B16-Bl6 cells at 9 to 12 MBq, iv after 1 hr by PET analysis; assay type: ADME, organism-based; conditions: in vivo
Outline: (§2)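 Ex vivo biodistribution. C57BL/6J mice bearing subcutaneous B16Bl6 tumours (3x10⁵ cells, shoulder), day 10 or 14, received [18F]tracer iv (9-12 MBq). They were killed by CO₂ at 1, 2 or 3 h. Tumours and organs were excised, weighed and gamma-counted. Results are decay-corrected % ID/g; ratios are tumour over tissue. n=3-6 per group; mean ± SD.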

[4] = Ratio of drug level in tumor to muscle in C57BL/6J mouse harboring mouse B16-Bl6 cells at 8 to 12 MBq, iv after 1 hr by PET analysis; assay type: ADME, organism-based; conditions: in vivo
Outline: (§3)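 Static whole-body PET at 1 h after tail-vein injection of [18F]tracer (9-12 MBq/0.15 mL) in C57BL/6J mice carrying subcutaneous B16Bl6 shoulder tumours (3x10⁵ cells), imaged day 10 or 14. Mice under ketamine/xylazine ip. 25 min acquisition, OSEM reconstruction. ROI % ID/g = counts/g/min ÷ injected dose; ratios = tumour % ID/g ÷ organ % ID/g. n=2-8; mean ± SD.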

[5] = system: Mus musculus; assay: Ratio of drug level in tumor to bone in C57BL/6J mouse harboring mouse B16-Bl6 cells at 9 to 12 MBq, iv after 2 hrs by PET analysis; conditions: in vivo
[6] = system: Brain; assay: Biodistribution in brain of C57BL/6J mouse harboring mouse B16-Bl6 cells at 9 to 12 MBq, iv after 3 hrs by PET analysis; assay type: ADME, organism-based; conditions: in vivo; outline: as §1
[7] = system: Mus musculus; assay: Biodistribution in small intestine of C57BL/6J mouse harboring mouse B16-Bl6 cells at 9 to 12 MBq, iv after 3 hrs by PET analysis; assay type: ADME, organism-based; conditions: in vivo; outline: as §1
[8] = system: Blood; assay: Biodistribution in blood of C57BL/6J mouse harboring mouse B16-Bl6 cells at 9 to 12 MBq, iv after 3 hrs by PET analysis; assay type: ADME, organism-based; conditions: in vivo; outline: as §1
[9] = system: Spleen; assay: Biodistribution in spleen of C57BL/6J mouse harboring mouse B16-Bl6 cells at 9 to 12 MBq, iv after 3 hrs by PET analysis; assay type: ADME, organism-based; conditions: in vivo; outline: as §1
[10] = system: Mus musculus; assay: Ratio of drug level in tumor to muscle in C57BL/6J mouse harboring mouse B16-Bl6 cells at 9 to 12 MBq, iv after 3 hrs by PET analysis; conditions: in vivo
[11] = system: Stomach; assay: Biodistribution in stomach of C57BL/6J mouse harboring mouse B16-Bl6 cells at 9 to 12 MBq, iv after 2 hrs by PET analysis; assay type: ADME, organism-based; conditions: in vivo; outline: as §1
[12] = system: Mus musculus; assay: Biodistribution in eye of C57BL/6J mouse harboring mouse B16-Bl6 cells at 8 to 12 MBq, iv after 1 hr by PET analysis; assay type: ADME, organism-based; conditions: in vivo
Outline: (§4)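 C57BL/6J mice were inoculated s.c. on the right shoulder with 3x10⁵ B16Bl6 cells in PBS under isoflurane, and imaged at day 10 or 14 (tumor volume 431.8 ± 154.3 mm³). The ¹⁸F tracer was given i.v. via tail vein, 8-12 MBq (methods: 9-12 MBq/0.15 mL). Under ketamine/xylazine i.p., a 25-min whole-body static PET scan ran at 1 h. ROI %ID/g = counts/g/min ÷ injected dose. n=2-8; mean ± SD.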

[13] = system: Kidney; assay: Biodistribution in kidney of C57BL/6J mouse harboring mouse B16-Bl6 cells at 9 to 12 MBq, iv after 2 hrs by PET analysis; assay type: ADME, organism-based; conditions: in vivo; outline: as §1
[14] = system: Mus musculus; assay: Ratio of drug level in tumor to blood in C57BL/6J mouse harboring mouse B16-Bl6 cells at 9 to 12 MBq, iv after 2 hrs by PET analysis; conditions: tumour
[15] = system: Pancreas; assay: Biodistribution in pancreas of C57BL/6J mouse harboring mouse B16-Bl6 cells at 9 to 12 MBq, iv after 2 hrs by PET analysis; assay type: ADME, organism-based; conditions: in vivo; outline: as §1
[16] = system: Muscle tissue; assay: Biodistribution in muscle of C57BL/6J mouse harboring mouse B16-Bl6 cells at 8 to 12 MBq, iv after 1 hr by PET analysis; assay type: ADME, organism-based; conditions: in vivo; outline: as §4
[17] = system: Lung; assay: Biodistribution in lung of C57BL/6J mouse harboring mouse B16-Bl6 cells at 9 to 12 MBq, iv after 1 hr by PET analysis; assay type: ADME, organism-based; conditions: in vivo; outline: as §1
[18] = Ratio of drug level in tumor to bone in C57BL/6J mouse harboring mouse B16-Bl6 cells at 8 to 12 MBq, iv after 1 hr by PET analysis; assay type: ADME, organism-based; conditions: in vivo; outline: as §3
[19] = system: Spleen; assay: Biodistribution in spleen of C57BL/6J mouse harboring mouse B16-Bl6 cells at 9 to 12 MBq, iv after 2 hrs by PET analysis; assay type: ADME, organism-based; conditions: in vivo; outline: as §1
[20] = system: Spleen; assay: Biodistribution in spleen of C57BL/6J mouse harboring mouse B16-Bl6 cells at 9 to 12 MBq, iv after 1 hr by PET analysis; assay type: ADME, organism-based; conditions: in vivo; outline: as §1
[21] = system: Mus musculus; assay: Biodistribution in colon and feces of C57BL/6J mouse harboring mouse B16-Bl6 cells at 9 to 12 MBq, iv after 2 hrs by PET analysis; assay type: ADME, organism-based; conditions: in vivo; outline: as §1
[22] = system: Muscle tissue; assay: Biodistribution in muscle of C57BL/6J mouse harboring mouse B16-Bl6 cells at 9 to 12 MBq, iv after 1 hr by PET analysis; assay type: ADME, organism-based; conditions: in vivo; outline: as §1
[23] = system: Blood; assay: Biodistribution in blood of C57BL/6J mouse harboring mouse B16-Bl6 cells at 9 to 12 MBq, iv after 2 hrs by PET analysis; assay type: ADME, organism-based; conditions: in vivo; outline: as §1
[24] = system: Liver; assay: Biodistribution in liver of C57BL/6J mouse harboring mouse B16-Bl6 cells at 9 to 12 MBq, iv after 1 hr by PET analysis; assay type: ADME, organism-based; conditions: in vivo; outline: as §1
[25] = system: Muscle tissue; assay: Biodistribution in muscle of C57BL/6J mouse harboring mouse B16-Bl6 cells at 9 to 12 MBq, iv after 3 hrs by PET analysis; assay type: ADME, organism-based; conditions: in vivo; outline: as §1
[26] = Ratio of drug level in tumor to blood in C57BL/6J mouse harboring mouse B16-Bl6 cells at 9 to 12 MBq, iv after 3 hrs by PET analysis; assay type: ADME, organism-based; outline: as §2
[27] = system: Liver; assay: Biodistribution in liver of C57BL/6J mouse harboring mouse B16-Bl6 cells at 9 to 12 MBq, iv after 2 hrs by PET analysis; assay type: ADME, organism-based; conditions: in vivo; outline: as §1

| Structure (SMILES) | Drug uptake [1] [% ID/g] | Drug uptake [2] [% ID/g] | Ratio [3] | Ratio [4] | Ratio [5] | Drug uptake [6] [% ID/g] | Drug uptake [7] [% ID/g] | Drug uptake [8] [% ID/g] | Drug uptake [9] [% ID/g] | Ratio [10] | Drug uptake [11] [% ID/g] | Drug uptake [12] [% ID/g] | Drug uptake [13] [% ID/g] | Ratio [14] | Drug uptake [15] [% ID/g] | Drug uptake [16] [% ID/g] | Drug uptake [17] [% ID/g] | Ratio [18] | Drug uptake [19] [% ID/g] | Drug uptake [20] [% ID/g] | also measured |
| --- | --- | --- | --- | --- | --- | --- | --- | --- | --- | --- | --- | --- | --- | --- | --- | --- | --- | --- | --- | --- | --- |
| CCN(CCNC(=O)c1cnc2cc(I)ccc2n1)CCOCCOCCOCC[18F] | 8.09 | 2.32 | 12.12 | 11.04 | 7.13 | 1.37 | 3.91 | 0.8 | 1.87 | 14.46 | 2.48 | 10.5 | 2.18 | 12.19 | 1.33 | 1.37 | 1.86 | 7.65 | 2.88 | 3.72 | Drug uptake [21]: 6.05 % ID/g; Drug uptake [22]: 1.17 % ID/g; Drug uptake [23]: 1.12 % ID/g; Drug uptake [24]: 2.56 % ID/g; Drug uptake [25]: 0.81 % ID/g; Kp at 3 h [26]: 14.4; Drug uptake [27]: 1.88 % ID/g |
| CCN(CCNC(=O)c1cnc2cc(I)ccc2n1)CCOCCOCCOCCOCCOCCOCCOCC[18F] | 12.63 | 3 | 9.48 | 6.62 | 2.75 | 1.72 | 18.62 | 0.99 | 2.35 | 6.64 | 7.35 | 5.53 | 3.52 | 4.01 | 1.56 | 1.01 | 1.75 | 2.67 | 2.38 | 2.35 | Drug uptake [21]: 8.14 % ID/g; Drug uptake [22]: 1.07 % ID/g; Drug uptake [23]: 1.37 % ID/g; Drug uptake [24]: 2.02 % ID/g; Drug uptake [25]: 1.11 % ID/g; Kp at 3 h [26]: 5.27; Drug uptake [27]: 2.31 % ID/g |

— ChEMBL document CHEMBL2440113, “Synthesis, radiofluorination, and in vivo evaluation of novel fluorinated and iodinated radiotracers for PET imaging and targeted radionuclide therapy of melanoma” (J Med Chem, 2013)
